# Rows were chosen to be rich in hits. Some 7.1% of all compounds tested hit in one or more screens of this group.
# PTEN del growth: growth suppression of PTEN-null HCT116, primary screen, cell-based, CellTiter-Glo; viability, % at 10 µM; HCT116 PTEN-null viability, 60 h; stronger effect = lower value; 140,000 compounds, 1.2% hits;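 active = viability at or below a set limit, 4 SD under the median of all tested compounds, cut at about 3.7% in these data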;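 also: PTEN knockout HCT116 line with beta catenin targeted HCT116 as companion control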
# HUVEC inhibit: inhibitors of HUVEC proliferation, primary screen, cell-based, 384-well. CellTiter-Glo luminescence, 72 h; stronger effect = lower value. viability, % at 10 µM (by protocol). 86,000 compounds, 1.1% hits. AID 648, 2007;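 active = viability at or below 30%; inactive = viability above 30%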;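 also: 100% = median luminescence of DMSO-only cell control wells on each plate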
# Lung fibro prol: antiproliferative effect on LL 47 fibroblasts – human, LL 47 cells, CellTiter-Glo luminescence, primary screen | 85,000 compounds, 1.1% hits | viability, % at 10 µM | LL 47 human lung fibroblast viability, ATP luminescence; stronger effect = lower value | AID 719, 2007;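 active = viability at or below 50% in the single dose screen; inactive = viability above 50%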;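 also: compound exposure lasted 72 h before the ATP readout; 100% = median luminescence of untreated cell-only wells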
#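 Times – overnight cell rest, 72 h compound treatment at 37 °C · Test system – human lung fibroblast line LL 47, low passage · Amount – 1,150 cells in each well · Controls – cell-only wells, no compound · Doses – 0.1% DMSO in all compound wells · Measured by – CellTiter-Glo luminescence · Buffer or medium – IMEM plus 15% FBS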
# H69AR inhibit: proliferation blockers of H69AR lung cancer cells, primary screen, cell-based, human, 86K library; viability, % at 10 µM; H69AR lung tumor viability, ATP luminescence, 72 h; stronger effect = lower value; AID 598, 2007; 85,000 compounds, 6% hits;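 active = viability at or below 40%; inactive = viability above 40%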;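 also: multidrug resistant small cell line overexpressing MRP-1 efflux transporter; 100% = mean luminescence of untreated control wells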
# HCT116 bCat-KO: primary screen for growth suppressors in beta-catenin knockout HCT116 cells (colon tumor, human). 140,000 compounds, 1.5% hits. HCT116 beta-catenin knockout viability, CellTiter-Glo, 60 h; stronger effect = lower value. viability, % at 10 µM;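 active = viability at or under a set limit, the compound median less 4 SD, cut at about 6% in these data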;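 also: 0% = Hyamine 1622 control at 20 µM and 100% = untreated cell control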
# Cav3 T inh: Cav3.2 calcium influx blockers – cell-based, Fluo-4 calcium fluorescence, FDSS, MLSMR library, primary screen; Cav3.2-expressing cells; stronger effect = lower value; B-score at 10 µM; 100,000 compounds, 4% hits; AID 449739, 2010;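 active = single-dose well whose peak fluorescence ratio is a statistical outlier from its plate by either plate-standardised score or position-corrected B-score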
# An asterisk follows results filed as active; / = not tested or not shown.
SMILES,PTEN del growth,HUVEC inhibit,Lung fibro prol,H69AR inhibit,HCT116 bCat-KO,Cav3 T inh
O=C1c2ccccc2C(=O)N1CCCCN(C(=O)c1cccc([N+](=O)[O-])c1)c1ccc(Cl)cc1,77.9,/,/,/,74.7,0.475
N#Cc1cccc(NC(=O)CSc2ccc3c4c(cccc24)C(=O)c2ccccc2-3)c1,22.5,/,/,/,72.0,-5.64*
COc1ccc(CCNC(=O)COc2ccc(S(=O)(=O)N3CCOCC3)cc2)cc1OC,93.1,96.7,95.0,97.7,93.3,-4.33*
CCOC(=O)COc1ccc(S(=O)(=O)NCc2cccnc2)cc1,104.2,88.1,95.8,105.6,108.5,0.575
O=C(OCc1cccs1)c1ccccc1NS(=O)(=O)c1ccc2c(c1)OCCO2,86.6,107.3,89.0,89.8,90.1,-4.84*
CCN(CC)S(=O)(=O)c1ccc(-c2nnc(SCc3nnc(-c4ccc(C)cc4)o3)o2)cc1,78.6,33.0,77.5,3.3*,76.3,0.626
CC(C)Oc1cc(O)c2c(=O)c(-c3ccc(O)cc3)coc2c1,74.3,94.3,101.8,11.1*,76.3,-0.261
COc1ccc(/C=N/n2c(SC)nnc2-c2ccccc2)cc1C,68.5,86.9,88.1,26.2*,80.0,-1.62
O=C(Nc1ccccc1N1CCOCC1)c1cc(-c2ccco2)nc2ccccc12,52.0,71.2,93.5,5.8*,62.8,0.393
Cc1ccc(NCc2nnc(SCC(=O)Nc3ncc(C)s3)n2CC2CCCO2)c(C)c1 (centres undefined),84.4,95.6,88.2,87.4,90.2,-4.51*
Cc1c(NC(=O)c2cc3nc(-c4ccc(Cl)cc4)cc(C(F)(F)F)n3n2)c(=O)n(-c2ccccc2)n1C,73.4,94.5,112.0,18.2*,69.3,-0.313
N#C/C(C(=O)N1CCCC1)=C1/N=C(N)c2ccccc21,94.5,/,/,/,83.9,/
CCCCOC(=O)CCn1c(=S)oc2ccccc21,91.9,96.5,104.5,87.1,104.0,-1.61
COc1ccccc1OCC(=O)N(Cc1nc(-c2ccccc2)no1)C1CCCCC1,80.7,94.0,94.8,95.5,71.1,-8.13*
Nc1cc(-c2ccccc2)nn1S(=O)(=O)c1ccc(F)cc1,36.1,73.9,94.5,97.3,27.9,-7.2*
COc1ccc(-n2c(NC(=O)c3ccco3)c(C#N)c3nc4ccccc4nc32)cc1,90.4,/,/,/,88.3,-3.16
CC1CCCC(NC(=O)COC(=O)CN2C(=O)C3CCCCC3C2=O)C1C (centres undefined),98.5,/,/,/,91.3,/
CCn1c(SCC(=O)N2c3ccccc3CC2C)nnc1-c1ccco1 (centres undefined),/,95.5,104.0,78.8,/,0.82
Nc1nonc1C(=O)NCCNS(=O)(=O)c1ccc(Br)cc1,55.6,/,/,/,56.9,0.609
O=C(CN(Cc1ccc2c(c1)OCO2)C(=O)CSc1nc2ccccc2o1)NC1CCCCC1,95.8,97.9,100.4,46.6,89.4,-3.93*
O=C(Nc1ccc(N2CCN(C(=O)c3ccco3)CC2)cc1)c1cccc(F)c1,50.2,82.1,98.9,30.3*,54.2,1.09
COc1ccc(/C=N/NC(=O)C(O)(c2ccccc2)c2ccccc2)cc1OC,97.9,/,/,/,82.6,/
Cc1cccc(OCc2nc(C)cc(=O)[nH]2)c1,99.0,90.8,96.7,96.0,99.0,0.607
Clc1ccc(C(c2nnnn2C2CCCC2)N2CCN(c3nc4ccccc4s3)CC2)cc1 (centres undefined),/,115.5,86.4,53.6,/,-8.13*
CC1=C(C#N)c2nc(N)c(C#N)c(C)c2/C1=C\c1ccc(C)cc1,1.9*,4.3*,3.3*,91.2,3.2*,-0.336
COc1ccccc1NC(=O)CC(NC1CCCCC1)C(=O)O (centres undefined),93.6,/,/,/,101.8,/
COc1ccc(C2C=C(c3ccc(C)c(C)c3)Nc3ncnn32)c(OC)c1OC (centres undefined),38.9,61.8,62.2,25.0*,40.4,-1.12
Cc1c(Cl)cccc1NC(=S)N1CCC(C(N)=O)(N2CCCCC2)CC1,89.4,/,/,/,80.5,/
O=C(Cn1c(SCC(=O)N2CCCc3ccccc32)nc2ccccc21)N1CCCC1,93.0,80.9,88.2,79.7,90.5,1.24

# Compound activity from PubChem BioAssay.
